Experimental data from ChEMBL document CHEMBL1135749, “Stereoselective synthesis and antiviral activity of D-2',3'-didehydro-2',3'-dideoxy-2'-fluoro-4'-thionucleosides” (J Med Chem, 2002).

Columns and labels:
[1] = target: T1, Adenosine deaminase (Bos taurus) (UniProt P56658); assay: Kinetic parameter Kcat of compound used as substrate for Adenosine deaminase was evaluated
T1 sequence (whole entry): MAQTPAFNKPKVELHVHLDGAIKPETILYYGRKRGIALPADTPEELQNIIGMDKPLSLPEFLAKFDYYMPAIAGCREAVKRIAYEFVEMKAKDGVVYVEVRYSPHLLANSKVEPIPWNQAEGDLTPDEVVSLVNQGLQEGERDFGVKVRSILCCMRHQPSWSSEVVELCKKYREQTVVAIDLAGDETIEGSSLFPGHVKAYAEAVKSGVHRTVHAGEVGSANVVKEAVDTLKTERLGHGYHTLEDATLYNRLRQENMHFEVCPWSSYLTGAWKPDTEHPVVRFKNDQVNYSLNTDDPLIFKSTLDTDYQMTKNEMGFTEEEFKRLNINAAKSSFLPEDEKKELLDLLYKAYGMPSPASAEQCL
Method in brief: (§1)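 Calf intestinal mucosa adenosine deaminase (0.15 units) in pH 7.4 phosphate buffer (2 mL) at 25 °C, with substrate at 15-100 µM. Hydrolysis was followed by UV absorbance at 265 nm, and substrate concentration was derived from the absorbance change. Initial rates came from graphical fitting of concentration versus time.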

[2] = Ratio of kinetic parameter Kcat to that of binding affinity towards adenosine deaminase KM.; method in brief: as §1

SMILES	k cat [1] [s⁻¹]	k cat/Km [2] [M⁻¹ s⁻¹]
Nc1ncnc2c1ncn2[C@@H]1O[C@H](CO)[C@@H](O)[C@H]1O	76.4	3.1e+06
Nc1ncnc2c1ncn2[C@@H]1S[C@H](CO)C=C1F	0.94	50000
